These results are taken from ChEMBL document CHEMBL1152122, “New lithocholic and chenodeoxycholic piperazinylcarboxamides with antiproliferative and pro-apoptotic effects on human cancer cell lines” (2008).

Assay [1] relates to GBM. Description: Cytotoxicity against human GBM cells at 50 uM after 24 hrs by neutral red uptake assay. The format is functional, cell-based. The method in brief:
(§1)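 After 24 h, a single 50 µM dose was given for 24 or 48 h, with DMSO controls. Neutral red uptake for 3 h at 50 µg/mL final, with read-out at OD 570 nm. Viability expressed as % of untreated cells, four wells per line.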

The test system of assay [2] is HCT-116. Description: Cytotoxicity against human HCT116 cells after 24 hrs by neutral red uptake assay. The format is functional. To be noted: HCT-116, 24 h, read-out: LD50 (the source's name). The essentials:
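Compounds added after 24 h for a 24 h dose-response, with DMSO vehicle controls. Neutral red 50 µg/mL final for 3 h, then fixation, acid-ethanol extraction and OD at 570 nm. LD50 taken from curves; mean ± standard error of ≥3 experiments.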

The subject of assay [3] is HCT-116. Description: Cytotoxicity against human HCT116 cells at 50 uM after 24 hrs by neutral red uptake assay. It counts as functional, cell-based. The essentials: as §1
The test system of assay [4] is KMS-11. Description: Cytotoxicity against human KMS11 cells at 50 uM after 24 hrs by neutral red uptake assay. It counts as functional, cell-based. The essentials:
as §1

Assay [5] has as its system GBM. Description: Cytotoxicity against human GBM cells at 50 uM after 48 hrs by neutral red uptake assay. The format is functional, cell-based. The essentials: as §1
Assay [6] has as its system HCT-116. Description: Cytotoxicity against human HCT116 cells at 50 uM after 48 hrs by neutral red uptake assay. The format is functional, cell-based. The essentials:
as §1

The test system of assay [7] is KMS-11. Description: Cytotoxicity against human KMS11 cells at 50 uM after 48 hrs by neutral red uptake assay. The format is functional, cell-based. The essentials:
as §1

Assay [8] deals with KMS-11. Description: Cytotoxicity against human KMS11 cells assessed as [3H]thymidine incorporation at 20 uM after 24 hrs. It counts as functional, cell-based. The essentials:
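KMS-11 (multiple myeloma plasma-cell line) in RPMI 1640 with 5% FCS, seeded at 500,000 cells/well in triplicate at 37 °C, 5% CO2. After 24 h, drug or vehicle added in fresh medium. After 24 h, pulsed with 1 μCi/well [3H]thymidine. Cells trypsin/EDTA-detached, harvested onto glass filters, counted by scintillation. Output as % of untreated cells; three independent experiments.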
A general note: Dividing cells build labelled thymidine or BrdU into new DNA.

The test system of assay [9] is GBM. Description: Cytotoxicity against human GBM cells assessed as morphological changes at 12 uM after 24 hrs by neutral red uptake assay. It counts as functional, cell-based. The essentials:
(§2)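 Cells in RPMI 1640 with 10% FCS (GBM primary culture, HCT-116) or 5% FCS (KMS-11), 2 mM glutamine, antibiotics, used at 70–80% confluency. Morphology examined alongside neutral red uptake viability.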

Assay [10] concerns HCT-116. Description: Cytotoxicity against human HCT116 cells assessed as morphological changes at 12 uM after 24 hrs by neutral red uptake assay. It counts as functional, cell-based. The method in brief:
as §2

The test system of assay [11] is KMS-11. Description: Cytotoxicity against human KMS11 cells assessed as morphological changes at 12 uM after 24 hrs by neutral red uptake assay. The format is functional, cell-based. The method in brief: as §2
Assay [12] deals with KMS-11. Description: Induction of apoptosis in human KMS11 cells at 10 uM after 24 hrs by PC5-labeled Apo2.7 antibody based flow cytometry. It counts as functional. The method in brief: (§3)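 KMS-11 cells treated 24 h at the stated concentrations, then stained with the phycoerythrin-labeled APO2.7 antibody kit, which detects mitochondrial 7A6 antigen. Analysed by flow cytometry and reported as % APO2.7-positive cells.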
Background: Flow cytometry measures light scatter and fluorescence of single cells or particles in a stream.

Assay [13] has as its system KMS-11. Description: Induction of apoptosis in human KMS11 cells at 40 uM after 24 hrs by PC5-labeled Apo2.7 antibody based flow cytometry. The format is functional. The essentials:
as §3

Assay [14] has as its system KMS-11. Description: Induction of apoptosis in human KMS11 cells after 24 hrs by PC5-labeled Apo2.7 antibody based flow cytometry. The format is functional, cell-based. The method in brief:
as §3

The subject of assay [15] is KMS-11. Description: Induction of apoptosis in human KMS11 cells assessed as Cleavage of Mcl-1 after 24 hrs by Western blotting. The format is functional, cell-based. The method in brief: (§4)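 KMS-11 cells treated 24 h. 5×10^6 cells lysed 40 min on ice (10 mM Tris pH 7.6, 150 mM NaCl, 5 mM EDTA, 1% Triton X-100, PMSF, aprotinin), cleared at 10,000 g. Equal BCA-quantified protein run on reducing SDS-PAGE and transferred to PVDF. Primary antibodies (PARP-1, Mcl-1, IκBα, phospho-IκBα) overnight at 4 °C, then HRP secondary 30 min, chemiluminescent detection.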
Background: Immunoblotting shows a protein as a band on a membrane.

Assay [16] deals with KMS-11. Description: Induction of apoptosis in human KMS11 cells assessed as Cleavage of PARP-1 after 24 hrs by Western blotting. The format is functional, cell-based. The method in brief:
as §4

Assay [17] concerns KMS-11. Description: Induction of apoptosis in human KMS11 cells assessed as hyperphosphorylation of IkappaB after 24 hrs by Western blotting. It counts as functional, cell-based. The method in brief:
as §4

The test system of assay [18] is KMS-11. Description: Induction of apoptosis in human KMS11 cells assessed as fragmentation of nuclei at 10 uM after 24 hrs […]. It counts as functional.
For assay [19], the system named is KMS-11. Description: Induction of apoptosis in human KMS11 cells assessed as fragmentation of nuclei at 20 uM after 24 hrs […]. The format is functional.
Assay [20] has as its system KMS-11. Description: Induction of apoptosis in human KMS11 cells assessed as DNA fragmentation at 5 uM after 24 hrs by Hoechst staining. The format is functional, cell-based. The essentials: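 KMS-11 cells on glass coverslips fixed in 2% formaldehyde 10 min and stained with Hoechst 33342 (1 µg/mL in PBS, 5 min). Nuclei viewed by epifluorescence microscopy under 350 nm excitation.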

Structures are written as SMILES. Calls of active or inactive are those of the source. The calls are words filed in the database; no cut-off is given here.

Consider `C[C@H](CCC(=O)N1CCN(c2ccccn2)CC1)[C@H]1CC[C@H]2[C@@H]3[C@H](O)C[C@@H]4C[C@H](O)CC[C@]4(C)[C@H]3CC[C@]12C`, for which the result in the assay with GBM [1], in the assay on HCT-116 [3], in the assay on KMS-11 [4], in the assay on GBM [5], with HCT-116 [6] and in the assay with KMS-11 [7] was inactive. Besides, the CC50 in the assay on HCT-116 [2] is more than 50 µM.

For the compound `c1ccc(N2CCNCC2)nc1`, the result with GBM [1], in the assay on HCT-116 [3], in the assay on KMS-11 [4], with GBM [5], with HCT-116 [6] and in the assay with KMS-11 [7] was inactive.

Regarding `c1cnc(N2CCNCC2)nc1`, the outcome with GBM [1], in the assay on HCT-116 [3], in the assay on KMS-11 [4], in the assay on GBM [5], with HCT-116 [6] and in the assay with KMS-11 [7] was inactive.

Consider `C(=C\c1ccccc1)/CN1CCNCC1`, for which the outcome with GBM [1], in the assay with HCT-116 [3], in the assay on KMS-11 [4], in the assay with GBM [5], with HCT-116 [6] and in the assay on KMS-11 [7] was inactive.

On to `C[C@H](CCC(=O)N1CCN(C/C=C/c2ccccc2)CC1)[C@H]1CC[C@H]2[C@@H]3[C@H](O)C[C@@H]4C[C@H](O)CC[C@]4(C)[C@H]3CC[C@]12C`, for which the result in the assay with GBM [1], with HCT-116 [3], in the assay with KMS-11 [4], with KMS-11 [8], in the assay on GBM [9] and with HCT-116 [10] was Active. In addition, the result in the assay on KMS-11 [11], in the assay with KMS-11 [15], with KMS-11 [16], with KMS-11 [17] and in the assay on KMS-11 [20] was Active. In the assay with HCT-116 [2], the CC50 came to 18.5 µM. In addition, the Activity in the assay with KMS-11 [12] is 37%; with KMS-11 [13] it was 86%; in the assay with KMS-11 [14] it was “Dose-dependent effect”; in the assay with KMS-11 [18], 5%; in the assay with KMS-11 [19] it was 61%.

Turning to `C[C@H](CCC(=O)N1CCN(c2ncccn2)CC1)[C@H]1CC[C@H]2[C@@H]3CC[C@@H]4C[C@H](O)CC[C@]4(C)[C@H]3CC[C@]12C`, the CC50 with HCT-116 [2] was found to be 50 µM.

Consider `C[C@H](CCC(=O)N1CCN(c2ccccn2)CC1)[C@H]1CC[C@H]2[C@@H]3CC[C@@H]4C[C@H](O)CC[C@]4(C)[C@H]3CC[C@]12C`, for which the CC50 with HCT-116 [2] was 50 µM.

In the case of `C[C@H](CCC(=O)N1CCN(C/C=C/c2ccccc2)CC1)[C@H]1CC[C@H]2[C@@H]3CC[C@@H]4C[C@H](O)CC[C@]4(C)[C@H]3CC[C@]12C`, the outcome with GBM [1], with HCT-116 [3], in the assay with KMS-11 [4], in the assay on GBM [5], with HCT-116 [6] and with KMS-11 [7] was inactive. For the same compound, the CC50 in the assay with HCT-116 [2] is more than 50 µM.

Regarding `C[C@H](CCC(=O)O)[C@H]1CC[C@H]2[C@@H]3[C@H](O)C[C@@H]4C[C@H](O)CC[C@]4(C)[C@H]3CC[C@]12C` [CHENODIOL], the result in the assay on GBM [1], in the assay with HCT-116 [3], with KMS-11 [4], in the assay with GBM [5], with HCT-116 [6] and in the assay on KMS-11 [7] was inactive. Further, in the assay on HCT-116 [2], the CC50 was more than 50 µM.

With `C[C@H](CCC(=O)O)[C@H]1CC[C@H]2[C@@H]3CC[C@@H]4C[C@H](O)CC[C@]4(C)[C@H]3CC[C@]12C` [LITHOCHOLIC ACID], the outcome with GBM [1], in the assay with HCT-116 [3], with KMS-11 [4], in the assay on GBM [5], in the assay on HCT-116 [6] and in the assay with KMS-11 [7] was inactive. Moreover, the CC50 in the assay with HCT-116 [2] is more than 50 µM.

Take `C[C@H](CCC(=O)N1CCN(c2ncccn2)CC1)[C@H]1CC[C@H]2[C@@H]3[C@H](O)C[C@@H]4C[C@H](O)CC[C@]4(C)[C@H]3CC[C@]12C`: the CC50 in the assay on HCT-116 [2] amounted to 30 µM.
